The source of these data is ChEMBL document CHEMBL2169861, “Synthesis and biological evaluation of novel unsaturated carboxysteroids as human 5α-reductase inhibitors: a legitimate approach” (Eur J Med Chem, 2012).

SMILES strings stand for the structures.

The test system of series [1] is Rattus norvegicus. Briefly: Anti-benign prostatic hyperplasia activity in Wistar rat assessed as reduction of body weight gain at 1 mg/kg, po qd for 14 days measured on day 15. More on the design: scale not given: the % may be the effect or the level left. In kind it is functional. Summed up:
(§1)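 Mature male Wistar rats, acclimatised one month, dosed orally once daily for 14 days with suspension in 0.50% carboxymethylcellulose at 5 ml/kg; vehicle controls; 5 rats/group. Killed under ether on day 15, 24 h after last dose; organs dissected free of fat and connective tissue, weighed, expressed per 100 g body weight. Mean ± SEM; one-way ANOVA with Dunnett's test.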

Series [2] deals with Rattus norvegicus. Briefly: Anti-benign prostatic hyperplasia activity in Wistar rat assessed as reduction of liver weight gain per 100 gram of body weight at 1 mg/kg, po qd for 14 days measured on day 15. It counts as functional. The method in brief:
as §1

In series [3] the test system is Rattus norvegicus. Briefly: Anti-benign prostatic hyperplasia activity in Wistar rat assessed as reduction of vas deferens weight gain at 1 mg/kg, po qd for 14 days measured on day 15. More on the design: scale not given: the % may be the effect or the level left. In kind it is functional. The method in brief:
as §1

The subject of series [4] is Rattus norvegicus. The series can be described thus: Anti-benign prostatic hyperplasia activity in Wistar rat assessed as reduction of epididymis weight gain at 1 mg/kg, po qd for 14 days measured on day 15. It counts as functional. More on the design: scale not given: the % may be the effect or the level left. Summed up:
as §1

Series [5] relates to Rattus norvegicus. Briefly: Anti-benign prostatic hyperplasia activity in Wistar rat assessed as reduction of ventral prostate weight gain at 1 mg/kg, po qd for 14 days measured on day 15. More on the design: scale not given: the % may be the effect or the level left. In kind it is functional, Prostate gland. Summed up: as §1
For series [6], the target named is T1, 3-oxo-5-alpha-steroid 4-dehydrogenase 1 (Homo sapiens) (UniProt P18405).
T1 sequence (whole entry): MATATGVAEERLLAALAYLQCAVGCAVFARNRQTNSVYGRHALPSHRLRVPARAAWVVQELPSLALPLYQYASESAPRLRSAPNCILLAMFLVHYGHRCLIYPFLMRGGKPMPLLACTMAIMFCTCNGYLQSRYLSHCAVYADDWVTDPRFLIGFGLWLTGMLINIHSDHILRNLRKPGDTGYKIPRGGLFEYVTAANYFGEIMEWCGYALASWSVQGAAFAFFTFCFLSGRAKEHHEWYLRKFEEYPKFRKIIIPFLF
Briefly: Inhibition of human type-1 5-alpha reductase expressed in HEK293 cells using [3H]-androstenedione as substrate at 10 uM after 30 mins by HPLC analysis. In kind it is cell-based. Summed up: (§2)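 Lysates of 80% confluent HEK293 cells stably expressing human type I or type II cDNA (pRcCMV), sonicated in 300 mM saccharose, 5 mM Tris-HCl, 0.1 mM EDTA. Final 500 nM androstenedione with [3H]androstenedione, NADPH-regenerating system (0.55 mM NADP, 5 mM glucose-6-phosphate, G6PDH), 2% DMSO; 30 min, 37 °C. Ether-extracted; conversion quantified by radio-HPLC on C8.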

The test system of series [7] is Rattus norvegicus. The series can be described thus: Anti-benign prostatic hyperplasia activity in Wistar rat assessed as reduction of dorsal prostate weight gain at 1 mg/kg, po qd for 14 days measured on day 15. In kind it is functional, Prostate gland. More on the design: scale not given: the % may be the effect or the level left. Summed up:
as §1

In series [8] the test system is Rattus norvegicus. The series can be described thus: Anti-benign prostatic hyperplasia activity in Wistar rat assessed as reduction of adrenal weight gain per 100 gram of body weight at 1 mg/kg, po qd for 14 days measured on day 15. It counts as functional. The method in brief: as §1
The target in series [9] is T1, 3-oxo-5-alpha-steroid 4-dehydrogenase 1 (Homo sapiens). Briefly: Inhibition of human type-1 5-alpha reductase expressed in HEK293 cells using [3H]-androstenedione as substrate at 2 uM after 30 mins by HPLC analysis. It counts as cell-based. The method in brief:
as §2

Series [10] relates to Rattus norvegicus. The series can be described thus: Anti-benign prostatic hyperplasia activity in Wistar rat assessed as reduction of seminal vesicle weight gain per 100 gram of body weight at 1 mg/kg, po qd for 14 days measured on day 15. It counts as functional. Summed up:
as §1

In series [11] the test system is Rattus norvegicus. The series can be described thus: Anti-benign prostatic hyperplasia activity in Wistar rat assessed as reduction of testis weight gain per 100 gram of body weight at 1 mg/kg, po qd for 14 days measured on day 15. It counts as functional. Summed up: as §1
Series [12] deals with Rattus norvegicus. Briefly: Toxicity in Wistar rat assessed as mortality at 1 mg/kg, po qd for 14 days measured on day 15. It counts as organism-based. More on the design: dose 1 mg/kg, route oral. The conditions noted are these: in vivo, 336 h. The method in brief: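 Mature male Wistar rats, acclimatised one month, dosing begun after 9 weeks. Compound suspended in 0.50% carboxymethylcellulose sodium and given orally at 5 ml/kg once daily for 14 days. Vehicle-only control group, 5 animals per group. Mortality recorded over treatment. Rats weighed and killed under ether anaesthesia on day 15, 24 h after the last dose.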

Series [13] addresses T2, 3-oxo-5-alpha-steroid 4-dehydrogenase 2 (Homo sapiens) (UniProt P31213).
T2 sequence (whole entry): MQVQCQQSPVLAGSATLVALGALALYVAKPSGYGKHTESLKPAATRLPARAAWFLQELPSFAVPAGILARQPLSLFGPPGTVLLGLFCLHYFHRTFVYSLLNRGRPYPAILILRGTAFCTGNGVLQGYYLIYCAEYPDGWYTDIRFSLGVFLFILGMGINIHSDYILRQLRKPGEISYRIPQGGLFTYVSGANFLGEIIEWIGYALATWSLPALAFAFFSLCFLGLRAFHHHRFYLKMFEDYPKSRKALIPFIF
The series can be described thus: Inhibition of human type-2 5-alpha reductase expressed in HEK293 cells using [3H]-androstenedione as substrate at 10 uM after 30 mins by HPLC analysis. It counts as cell-based. The method in brief:
as §2

As a reminder, the inhibition is the relative decrease from the control value, in per cent. `CN1C(=O)CC[C@H]2[C@@H]3CC=C4C=C(C#N)CC[C@]4(C)[C@H]3CC[C@@]21C`: the Activity with Rattus norvegicus [1] is 6.767%; with Rattus norvegicus [2], 4.861 g; in the series on Rattus norvegicus [3] it was 14.58%; in the series on Rattus norvegicus [4], 10.11%; with Rattus norvegicus [5], 6.72%; with Rattus norvegicus [7] it was -8.07%. The Activity was 21.311 mg with Rattus norvegicus [8], 223.05 mg with Rattus norvegicus [10], 932.988 mg with Rattus norvegicus [11] and “Non-toxic” with Rattus norvegicus [12]. Further, the inhibition in series [6] is 93%; in series [9], 64%; in [13], 13.5%.
